# Sampled rows, rich in hits. Any-hit rate of the full collection: about 11%.
# S1P1 ag-PAM = agonists and agonism potentiators of human S1P1 receptor; P21453; S1P1 CRE-bla cells, forskolin, beta-lactamase FRET, potentiator mode; S1P1 agonist co-added at EC20, 2 nM; 100% = saturating reference agonist, 0% = basal; activation, % at 9.5 µM; 56,000 compounds, 0.57% hits;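 active means activation above a cutoff set at the mean activation of all tested compounds plus 3 SD, cut at about 54% in these data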;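 further: forskolin at 4 µM as EC80 and the EC20 agonist is SEW2871; 100% = SEW2871 at its EC100 plus forskolin at EC80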
# M1 antag = blocks the rat M1 muscarinic receptor response to acetylcholine; AID 628; B-score at 10 µM; CHO-M1 cells, Fluo-4 calcium, ACh EC80 antagonist mode; active compounds read low; 64,000 compounds, 3.4% hits;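 active means calcium fluorescence response, raw or row-and-column corrected B-score, differing from the plate sample mean either way at a set confidence level, mostly lower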
# M1 agonist = activates the M1 muscarinic receptor; CHO-M1 cells, Fluo-4 calcium fluorescence, agonist mode; active compounds read high; B-score at 10 µM; 64,000 compounds, 3% hits; AID 626;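 active means fluorescence rise, raw or as B-score row- and column-corrected plate score, outside the 99.7% band of its plate's samples, either direction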
# D1 allo mod = D1 dopamine receptor (human) allosteric modulation | P21728 | HEK293 D1, CRE-luciferase, dopamine EC30 potentiation; actives deviate in either direction | B-score at 10 µM | 58,000 compounds, 5.9% hits | AID 641;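 active means luminescence count or its row- and column-corrected plate score outside the 99.7% band of the plate's sample wells, on either side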
# S1P3 agonist = S1P3 (human) receptor agonism. Q99500. S1P3 NFAT-BLA reporter cells, FRET ratio; relative to 1 µM S1P, basal subtracted. activation, % at 4.5 µM. 60,000 compounds, 0.1% hits. AID 373;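 active means activation above the screen-wide mean plus 3 SD, cut at about 4.5% in these data, passing the limit was not always enough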
# Target sequence (Q99500 whole entry, looked up): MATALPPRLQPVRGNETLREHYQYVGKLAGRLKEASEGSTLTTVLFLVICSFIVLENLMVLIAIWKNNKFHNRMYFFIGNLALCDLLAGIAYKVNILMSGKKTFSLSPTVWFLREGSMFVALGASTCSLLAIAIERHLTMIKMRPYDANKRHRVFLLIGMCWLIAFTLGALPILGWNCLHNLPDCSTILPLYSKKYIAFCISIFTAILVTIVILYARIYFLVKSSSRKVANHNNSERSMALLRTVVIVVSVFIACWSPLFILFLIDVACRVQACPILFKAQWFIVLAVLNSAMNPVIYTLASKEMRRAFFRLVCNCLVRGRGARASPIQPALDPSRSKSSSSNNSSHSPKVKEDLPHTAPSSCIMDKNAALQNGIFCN
#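 Measure – % activation relative to 1 µM S1P (100%), per plate · System – stable CHO line with human S1P3, Gα16, NFAT-BLA reporter · Timing – cells plated overnight, compound 4 h 37 °C, substrate 2 h RT · Technique – fluorescent BLA substrate, ex 405 nm, em 460/535 nm ratio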
# Starred values were filed as active, the others as inactive; . = not tested or not shown.
SMILES,S1P1 ag-PAM,M1 antag,M1 agonist,D1 allo mod,S1P3 agonist
COc1ccc2ccccc2c1CN1CCN(C)CC1,-19.2,-0.365,-1.89,-2.44*,0.6
COc1ccc(-c2onc3ccc(Cl)cc23)cc1OC,.,0.265,1.74,12.8*,-0.9
O=c1c(Cc2ccccc2O)c(O)nc2n1CCCS2,9.9,0.0831,0.63,-2.33*,-0.3
Cc1ccnc(N2CCN(c3cc(C)c(C#N)c4nc5ccccc5n34)CC2)c1,-1.4,-2.51*,4.32,-0.0679,-2.4
Cc1c(C(=O)NC2=NCCS2)oc2ccccc12,3.4,0.303,-0.0925,-4.95*,-0.1
O=C(C1CCC(=O)N1C1CCCCC1)N1CCN(c2ccc(F)cc2)CC1 (stereo not given),-0.2,0.31,0.215,0.984,0.0
CCOC(=O)N1CCN(C(=O)CSCC(=O)Nc2nc(-c3ccccc3)cs2)CC1,3.1,-0.355,1.48,-1.08,0.7
CC(C)c1nnc(N2C(=O)c3oc4ccccc4c(=O)c3C2c2ccco2)s1 (stereo not given),7.4,-0.526,-0.209,-0.416,-1.8
COc1cccc(NC(=O)NCCCN2CCN(c3ccc(F)cc3)CC2)c1,4.7,-0.15,0.357,-5.09*,-0.9
Nc1cc(OC(=O)c2cccs2)nn1S(=O)(=O)c1ccccc1,-10.9,.,.,-5.32*,-0.2
CN1CCc2c(sc3nc(SCC(N)=O)n(-c4ccccc4)c(=O)c23)C1,.,-0.0704,-0.158,0.654,.
Cc1c(C)n(Cc2ccccc2)c2ncnc(N)c12,28.9,-0.182,-2.32,-2.84*,0.2
Cc1ccc(CNc2nc3ccccc3s2)s1,-0.4,0.329,-0.434,-2.41*,-0.8
CN1CCN(C(=O)CSc2nc(-c3cccs3)ccc2C#N)CC1,14.1,0.278,0.693,0.411,-5.5
Cc1cc(-c2cc(-c3ccc(Cl)cc3)nc(N)c2C#N)co1,-87.3,-0.882,-0.283,.,8.0
O=C(On1c(-c2ccccc2)nc2ccccc2c1=O)c1ccco1,.,.,.,-3.44*,.
CCn1c(=O)cc(SCC(=O)NCc2cccnc2)c2ccccc21,-15.7,-0.479,-1.83,0.211,-0.5
N#Cc1c(NC(=O)CSC2=NCCS2)sc2c1CCCC2,-3.1,0.00884,-0.361,0.827,-1.2
COC(=O)COc1ccc(Oc2nc(SC)nc(N(C)C)n2)nn1,5.0,0.142,0.199,0.475,-5.3
CC(C)Cc1cc(C(=O)NCc2ccco2)no1,-13.9,-0.768,-1.07,.,-0.5
CC(=O)Nc1ccc(NC(=O)Cn2cnc3c(cnn3C(C)(C)C)c2=O)cc1,4.9,1.21,-0.477,0.436,-0.6
Cc1cc(C(=O)CN2C(=O)c3ccccc3S2(=O)=O)c(C)n1-c1ccccc1,39.8,0.0221,-0.702,-4.98*,0.2
CCC(CC)C(=O)Nc1cc(C)cc(C)c1,1.6,3.27*,-0.0328,-0.011,-0.4
COc1ccc2c(c1)CCc1c(C(=O)N3CC4(C)CC3CC(C)(C)C4)noc1-2 (stereo not given),-15.7,0.037,26.7*,0.00692,-1.2
O=C(Cc1cccs1)NCCn1ccc2ccccc21,-1.1,0.106,0.671,0.0343,0.0
SMILES,S1P1 ag-PAM,M1 antag,M1 agonist,D1 allo mod,S1P3 agonist
O=C1C2C3C=CC(CO)(O3)C2C(=O)N1c1ccccc1-c1ccccc1 (stereo not given),153.8*,1.05,-0.0217,0.0333,-1.2
Cc1cc(C)n(-c2nc(SCC(=O)NCC3CCCO3)c3c4c(sc3n2)CCCC4)n1 (stereo not given),-3.4,-0.203,-0.543,-0.0541,-1.6
CC(=O)c1cccc(NC(=O)NCc2ccccn2)c1,.,1.14,3.1*,-1.38,-0.8
CC1=C(C#N)C(=O)NC(C)(C)C1,-9.5,0.63,-0.533,0.859,-1.0
Cc1ccc(C(=O)/C=C/Nc2ccccc2C(N)=O)o1,-3.5,-0.431,0.811,-4.14*,-0.7
Cc1cc2cc(CNC(=O)c3ccc4c(c3)OCO4)ccc2[nH]1,12.6,-0.0431,-0.88,-0.431,-0.9
CC(=O)c1ccc(N2CCN(c3ccc(C(F)(F)F)cn3)CC2)cc1,88.0*,-0.386,0.473,-0.122,-2.2
CC(=O)c1coc2ccc(OCCN3CCCCC3)cc12,-12.8,-0.48,0.0893,0.215,-1.1
CC(=O)NC1(C(F)(F)F)C(=O)NC(C)=C1C#N (stereo not given),11.2,0.4,-0.239,.,-1.1
COc1ccc(CN(C(=O)c2ccco2)c2ccc(Br)cc2)cc1OC,-22.0,0.389,0.553,-0.307,-1.3
COc1ccc(C(=O)NCC23C=CC(O2)C2C(=O)N(Cc4ccccc4)C(=O)C23)cc1 (stereo not given),.,-1.89,-0.304,.,-0.8

# Source: PubChem (several laboratories)
